Measurements taken from ChEMBL document CHEMBL1140094, “Novel microtubule-interacting phenoxy pyridine and phenyl sulfanyl pyridine analogues for cancer therapy” (J Med Chem, 2008).
Active and inactive are the calls of the source. The rule behind the calls is not given here.

Key:
PANC-1 [1] = assay: Growth inhibition of human Panc1 cells at 1 uM after 96 hrs by MTT assay relative to control; format: functional; settings: PANC-1, 96 h, values are per cent of control
How it was run: (§1)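 MTT initial screen of Panc1 and HS766T human pancreatic cancer cells at 1 and 10 μM; growth expressed as percent of untreated control with SD.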

PANC-1 [2] = assay: Growth inhibition of human Panc1 cells at 10 uM after 96 hrs by MTT assay relative to control; format: functional; settings: PANC-1, 96 h, values are per cent of control; how it was run: as §1
[3] = Growth inhibition of human HS766T cells at 1 uM after 96 hrs by MTT assay relative to control; format: functional; settings: Hs 766, 96 h, values are per cent of control; how it was run: as §1
[4] = Growth inhibition of human HS766T cells at 10 uM after 96 hrs by MTT assay relative to control; format: functional; settings: Hs 766, 96 h, values are per cent of control; how it was run: as §1
[5] = Inhibition of tubulin polymerization
[6] = Inhibition of tubulin polymerization relative to control; settings: values are per cent of control
How it was run: (§2)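 Turbidity-monitored tubulin assembly; extent of assembly at 20 min compared with no-compound control.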

SK-OV-3 = assay: Cytotoxicity against paclitaxel-resistant human SKOV3 cells after 7 days by MTT assay; format: functional, cell-based
[7] = Inhibition of tubulin polymerization at 4 to 5 uM relative to control; how it was run: as §2
[8] = Growth inhibition of human HS766T cells after 96 hrs by MTT assay relative to control; format: functional, cell-based; settings: Hs 766, 96 h
PANC-1 [9] = assay: Growth inhibition of human Panc1 cells after 96 hrs by MTT assay relative to control; format: functional, cell-based; settings: PANC-1, 96 h
[10] = Inhibition of tubulin polymerization assessed as effect on maximum propogation rate
MCF7 [11] = assay: Cell cycle arrest in human MCF7 cells assessed as accumulation at G2/M phase at 5 uM after 15 hrs by propidium iodide staining; format: functional
How it was run: (§3)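 MCF7 breast cancer cells treated 15 h at 5 μM; colcemid 0.1 μg/mL (about 0.25 μM) as positive control. Cells harvested and fixed, DNA labeled with propidium iodide, mitotic cells labeled with monoclonal MPM2 (phospho-epitopes at mitosis onset); flow cytometry. PI scans gated M1 G1, M3 S, M2 G2/M; mitotic fold increase versus untreated.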

MCF7 [12] = assay: Induction of microtubule disassembly in human MCF7 cells assessed as prometaphase cell cycle arrest at 5 uM after 15 hrs by immunofluorescence staining; format: functional, cell-based
How it was run: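 MCF7 cells exposed 15 h to 5 μM compound, colcemid 0.25 μM as positive control, untreated controls. Anti-α-tubulin primary with Alexa-568 secondary, DNA counterstained with DAPI; immunofluorescence microscopy scoring microtubule loss, mitotic stage (prometaphase arrest) and micronuclei in interphase cells.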

MCF7 [13] = assay: Cell cycle arrest in human MCF7 cells assessed as accumulation at G2/M phase at 5 uM after 15 hrs by MPM2 antibody labeling; format: functional; how it was run: as §3

| SMILES | viability, % of control at 1 µM (PANC-1 [1]) | viability, % of control at 10 µM (PANC-1 [2]) | viability, % of control at 1 µM [3] | viability, % of control at 10 µM [4] | other results |
| --- | --- | --- | --- | --- | --- |
| COc1ccc(C(=O)NC(=O)Nc2ccc(Sc3cccc(C(=O)NCc4ccccc4)c3)cc2)c(Cl)c1OC | 89% | 51% | 97% | 75% |  |
| C=CCNC(=O)c1cccc(Oc2ccc(NC(=O)NC(=O)c3ccccc3[N+](=O)[O-])cc2)c1 | 76% | 55% | 55% | 30% |  |
| C=CCNC(=O)c1cccc(Oc2ccc(NC(=O)NC(=O)c3cc(OC)cc(OC)c3)cc2)c1 | 58% | 68% | 107% | 64% |  |
| CNC(=O)c1cccc(Sc2ccc(NC(=O)NC(=O)c3ccccc3)cc2)c1 | 65% | 41% | 77% | 26% |  |
| C=CCNC(=O)c1cccc(Sc2ccc(NC(=O)NC(=O)c3ccccc3Cl)cc2)c1 | 69% | 46% | 109% | 36% |  |
| CCCCCCCCCCNC(=O)c1cccc(Sc2ccc(NC(=O)NC(=O)c3ccc(OC)c(OC)c3Cl)cc2)c1 | 63% | 51% | 79% | 62% |  |
| C=CCNC(=O)c1cccc(Oc2ccc(NC(=S)NC(=O)c3ccccc3)cc2)c1 | 97% | 68% | 88% | 73% |  |
| CCCCCCCCCCNC(=O)c1cccc(S(=O)(=O)c2ccc(NC(=O)NC(=O)c3cc(OC)cc(OC)c3)cc2)c1 | 48% | 43% | 71% | 56% |  |
| C=CCNC(=O)c1cccc(Sc2ccc(NC(=O)NC(=O)c3cc(OC)cc(OC)c3)cc2)c1 | 62% | 41% | 105% | 87% |  |
| CNC(=O)c1cccc(Sc2ccc(NC(=O)NC(=O)c3ccccc3[N+](=O)[O-])cc2)c1 | 60% | 38% | 63% | 23% |  |
| O=C(NC(=O)c1ccccc1Cl)Nc1ccc(Sc2cccc(C(=O)NCc3ccccc3)c2)cc1 | 86% | 66% | 95% | 74% |  |
| C=CCNC(=O)c1cccc(Sc2ccc(NC(=O)NC(=O)c3ccc(OC)c(OC)c3Cl)cc2)c1 | 88% | 44% | 101% | 23% |  |
| COc1cc2c(c(OC)c1OC)-c1ccc(OC)c(=O)cc1[C@@H](NC(C)=O)CC2 [COLCHICINE] |  |  |  |  | IC50 [5]: 2200 nM |
| C=CCNC(=O)c1cccc(Oc2ccc(NC(=O)NC(=O)c3ccc(OC)c(OC)c3Cl)cc2)c1 | 61% | 53% | 67% | 50% |  |
| CNC(=O)c1cccc(Sc2ccc(NC(=O)NC(=O)c3ccc(OC)c(OC)c3Cl)cc2)c1 | 35% | 33% | 30% | 21% | residual activity [6]: 40%; Activity (SK-OV-3): Active; inhibition [7]: 50%; IC50 [8]: 500 nM; IC50 (PANC-1 [9]): 700 nM; IC50 [10]: 1700 nM; Activity (MCF7 [11]): 75.71%; Activity (MCF7 [12]): Active; Activity (MCF7 [13]): 47.23% |
| CNC(=O)c1cccc(Sc2ccc(NC(=O)NC(=O)c3cc(OC)cc(OC)c3Cl)cc2)c1 | 77% | 52% | 54% | 31% |  |
| C=CCNC(=O)c1cccc(Oc2ccc(NC(=O)NC(=O)c3ccccc3Cl)cc2)c1 | 47% | 38% | 36% | 23% | IC50 [8]: 150 nM; IC50 (PANC-1 [9]): 800 nM; IC50 [10]: 4000 nM; Activity (MCF7 [11]): 67.49%; Activity (MCF7 [12]): Active; Activity (MCF7 [13]): 38.29% |
| C=CCNC(=O)c1cccc(Sc2ccc(NC(=O)NC(=O)c3ccccc3[N+](=O)[O-])cc2)c1 | 70% | 44% | 50% | 27% |  |
| O=C(NC(=O)c1ccccc1)Nc1ccc(Sc2cccc(C(=O)NCc3ccccc3)c2)cc1 | 67% | 53% | 79% | 73% |  |
| CCCCCCCCCCNC(=O)c1cccc(Sc2ccc(NC(=O)NC(=O)c3cc(OC)cc(OC)c3)cc2)c1 | 74% | 58% | 77% | 66% |  |
| C=CCNC(=O)c1cccc(Oc2ccc(NC(=O)NC(=O)c3ccccc3)cc2)c1 | 66% | 51% | 76% | 70% |  |
